# Test system: HEK-293T
# Experiment: Multiplex assay against HEK293T;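 on Population Tubulin-Different-Phenotype (%): share of the cells with healthy nuclei that show this phenotype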
# Type: toxicity, cell-based
# Conditions: human
# Method in brief: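 Phenotypes for tubulin, mitochondrial mass and membrane permeability are expressed as per cents of healthy-nucleus cells. Cells were stained live at seeding with Hoechst33342, BioTracker Green Microtubule Cytoskeleton Dye, MitoTracker Red and Annexin V Alexa Fluor 680, then imaged after compound addition on a CQ1 microscope at 37°C and 5% CO2. Machine-learning gating in CellPathfinder separated Hoechst high-intensity objects from normal cells, divided normal cells by nuclear state (healthy, pyknosed, fragmented) and divided pyknosed cells into mitotic or apoptotic.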
# [1] = 12 h, 1 µM, compound concentration 1 uM, replicate 1
# [2] = 12 h, 1 µM, compound concentration 1 uM, replicate 2
# [3] = 12 h, 10 µM, compound concentration 10 uM, replicate 1
# [4] = 12 h, 10 µM, compound concentration 10 uM, replicate 2
# [5] = 24 h, 1 µM, compound concentration 1 uM, replicate 1
# [6] = 24 h, 1 µM, compound concentration 1 uM, replicate 2
# [7] = 24 h, 10 µM, compound concentration 10 uM, replicate 1
# [8] = 24 h, 10 µM, compound concentration 10 uM, replicate 2
# [9] = 48 h, 1 µM, compound concentration 1 uM, replicate 1
# [10] = 48 h, 1 µM, compound concentration 1 uM, replicate 2
# [11] = 48 h, 10 µM, compound concentration 10 uM, replicate 1
# [12] = 48 h, 10 µM, compound concentration 10 uM, replicate 2
compound,measurement,setting,value
C=CC(=O)Nc1cccc(C(=O)Nc2ccc(Nc3cc(-c4[nH]c(SC)nc4C)ccn3)cc2)c1,Population Apoptotic (%),[1],48%
same,Population Fragmented Nuclei (%),[1],16%
same,Population Healthy Nuclei (%),[1],29%
same,Population Hoechst High Intensity Objects (%),[1],14%
same,Population Membrane Permeable-Phenotype (%),[1],4%
same,Population Mitochondria Different-Phenotype (%),[1],80%
same,Population Mitotic Cells (%),[1],51%
same,Population Normal (%),[1],85%
same,Population Pyknosed Nuclei (%),[1],54%
same,Population Tubulin-Different-Phenotype (%),[1],54%
same,Total Cell Count,[1],327
same,Population Apoptotic (%),[2],5%
same,Population Fragmented Nuclei (%),[2],7%
same,Population Healthy Nuclei (%),[2],45%
same,Population Hoechst High Intensity Objects (%),[2],5%
same,Population Membrane Permeable-Phenotype (%),[2],2%
same,Population Mitochondria Different-Phenotype (%),[2],24%
same,Population Mitotic Cells (%),[2],94%
same,Population Normal (%),[2],94%
same,Population Pyknosed Nuclei (%),[2],47%
same,Population Tubulin-Different-Phenotype (%),[2],17%
same,Total Cell Count,[2],190
same,Population Apoptotic (%),[3],48%
same,Population Fragmented Nuclei (%),[3],18%
same,Population Healthy Nuclei (%),[3],30%
same,Population Hoechst High Intensity Objects (%),[3],14%
same,Population Membrane Permeable-Phenotype (%),[3],20%
same,Population Mitochondria Different-Phenotype (%),[3],83%
same,Population Mitotic Cells (%),[3],51%
same,Population Normal (%),[3],85%
same,Population Pyknosed Nuclei (%),[3],51%
same,Population Tubulin-Different-Phenotype (%),[3],70%
same,Total Cell Count,[3],210
same,Population Apoptotic (%),[4],29%
same,Population Fragmented Nuclei (%),[4],4%
same,Population Healthy Nuclei (%),[4],29%
same,Population Hoechst High Intensity Objects (%),[4],6%
same,Population Membrane Permeable-Phenotype (%),[4],19%
same,Population Mitochondria Different-Phenotype (%),[4],34%
same,Population Mitotic Cells (%),[4],70%
same,Population Normal (%),[4],93%
same,Population Pyknosed Nuclei (%),[4],65%
same,Population Tubulin-Different-Phenotype (%),[4],82%
same,Total Cell Count,[4],240
same,Population Apoptotic (%),[5],48%
same,Population Fragmented Nuclei (%),[5],15%
same,Population Healthy Nuclei (%),[5],35%
same,Population Hoechst High Intensity Objects (%),[5],17%
same,Population Membrane Permeable-Phenotype (%),[5],3%
same,Population Mitochondria Different-Phenotype (%),[5],58%
same,Population Mitotic Cells (%),[5],51%
same,Population Normal (%),[5],82%
same,Population Pyknosed Nuclei (%),[5],49%
same,Population Tubulin-Different-Phenotype (%),[5],48%
same,Total Cell Count,[5],365
same,Population Apoptotic (%),[6],13%
same,Population Fragmented Nuclei (%),[6],5%
same,Population Healthy Nuclei (%),[6],64%
same,Population Hoechst High Intensity Objects (%),[6],1%
same,Population Membrane Permeable-Phenotype (%),[6],10%
same,Population Mitochondria Different-Phenotype (%),[6],16%
same,Population Mitotic Cells (%),[6],86%
same,Population Normal (%),[6],98%
same,Population Pyknosed Nuclei (%),[6],30%
same,Population Tubulin-Different-Phenotype (%),[6],34%
same,Total Cell Count,[6],227
same,Population Apoptotic (%),[7],48%
same,Population Fragmented Nuclei (%),[7],20%
same,Population Healthy Nuclei (%),[7],40%
same,Population Hoechst High Intensity Objects (%),[7],18%
same,Population Membrane Permeable-Phenotype (%),[7],5%
same,Population Mitochondria Different-Phenotype (%),[7],80%
same,Population Mitotic Cells (%),[7],52%
same,Population Normal (%),[7],81%
same,Population Pyknosed Nuclei (%),[7],39%
same,Population Tubulin-Different-Phenotype (%),[7],72%
same,Total Cell Count,[7],233
same,Population Apoptotic (%),[8],31%
same,Population Fragmented Nuclei (%),[8],5%
same,Population Healthy Nuclei (%),[8],51%
same,Population Hoechst High Intensity Objects (%),[8],5%
same,Population Membrane Permeable-Phenotype (%),[8],19%
same,Population Mitochondria Different-Phenotype (%),[8],34%
same,Population Mitotic Cells (%),[8],68%
same,Population Normal (%),[8],94%
same,Population Pyknosed Nuclei (%),[8],43%
same,Population Tubulin-Different-Phenotype (%),[8],81%
same,Total Cell Count,[8],284
same,Population Apoptotic (%),[9],38%
same,Population Fragmented Nuclei (%),[9],17%
same,Population Healthy Nuclei (%),[9],36%
same,Population Hoechst High Intensity Objects (%),[9],16%
same,Population Membrane Permeable-Phenotype (%),[9],6%
same,Population Mitochondria Different-Phenotype (%),[9],34%
same,Population Mitotic Cells (%),[9],61%
same,Population Normal (%),[9],83%
same,Population Pyknosed Nuclei (%),[9],45%
same,Population Tubulin-Different-Phenotype (%),[9],38%
same,Total Cell Count,[9],393
same,Population Apoptotic (%),[10],12%
same,Population Fragmented Nuclei (%),[10],7%
same,Population Healthy Nuclei (%),[10],78%
same,Population Hoechst High Intensity Objects (%),[10],2%
same,Population Membrane Permeable-Phenotype (%),[10],10%
same,Population Mitochondria Different-Phenotype (%),[10],8%
same,Population Mitotic Cells (%),[10],87%
same,Population Normal (%),[10],97%
same,Population Pyknosed Nuclei (%),[10],13%
same,Population Tubulin-Different-Phenotype (%),[10],26%
same,Total Cell Count,[10],435
same,Population Apoptotic (%),[11],52%
same,Population Fragmented Nuclei (%),[11],15%
same,Population Healthy Nuclei (%),[11],43%
same,Population Hoechst High Intensity Objects (%),[11],14%
same,Population Membrane Permeable-Phenotype (%),[11],4%
same,Population Mitochondria Different-Phenotype (%),[11],54%
same,Population Mitotic Cells (%),[11],47%
same,Population Normal (%),[11],85%
same,Population Pyknosed Nuclei (%),[11],40%
same,Population Tubulin-Different-Phenotype (%),[11],69%
same,Total Cell Count,[11],271
same,Population Apoptotic (%),[12],25%
same,Population Fragmented Nuclei (%),[12],8%
same,Population Healthy Nuclei (%),[12],75%
same,Population Hoechst High Intensity Objects (%),[12],3%
same,Population Membrane Permeable-Phenotype (%),[12],19%
same,Population Mitochondria Different-Phenotype (%),[12],14%
same,Population Mitotic Cells (%),[12],74%
same,Population Normal (%),[12],96%
same,Population Pyknosed Nuclei (%),[12],15%
same,Population Tubulin-Different-Phenotype (%),[12],64%
same,Total Cell Count,[12],503
